{
  "source": "ChEMBL document CHEMBL3616379",
  "about": "“From carbohydrates to drug-like fragments: Rational development of novel α-amylase inhibitors” (Bioorg Med Chem, 2015)",
  "key": {"Pancreatic alpha-amylase [1]": {"target": "T1, Pancreatic alpha-amylase (Homo sapiens, UniProt P04746)", "T1 sequence (P04746 whole entry)": "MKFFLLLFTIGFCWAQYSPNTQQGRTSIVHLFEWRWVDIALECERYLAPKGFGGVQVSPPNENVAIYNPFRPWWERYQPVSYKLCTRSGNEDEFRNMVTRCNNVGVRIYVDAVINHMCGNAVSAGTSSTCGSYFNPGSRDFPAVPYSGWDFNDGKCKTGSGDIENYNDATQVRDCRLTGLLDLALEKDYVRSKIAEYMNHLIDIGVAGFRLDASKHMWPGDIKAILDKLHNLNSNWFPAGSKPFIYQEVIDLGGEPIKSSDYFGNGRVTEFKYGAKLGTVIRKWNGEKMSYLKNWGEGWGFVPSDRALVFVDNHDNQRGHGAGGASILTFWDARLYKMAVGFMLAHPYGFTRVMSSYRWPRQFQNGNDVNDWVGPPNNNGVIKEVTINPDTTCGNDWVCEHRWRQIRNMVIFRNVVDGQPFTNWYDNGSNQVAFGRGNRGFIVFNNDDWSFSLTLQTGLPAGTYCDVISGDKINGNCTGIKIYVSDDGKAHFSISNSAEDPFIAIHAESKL", "experiment": "Inhibition of human pancreatic alpha-amylase assessed as hydrolysis of G3F by Dixon plot analysis"}, "[2]": {"experiment": "Inhibition of malt alpha-amylase", "settings": "concentration not given here"}, "Pancreatic alpha-amylase [3]": {"target": "T2, Pancreatic alpha-amylase (Sus scrofa, UniProt P00690)", "T2 sequence (P00690 whole entry)": "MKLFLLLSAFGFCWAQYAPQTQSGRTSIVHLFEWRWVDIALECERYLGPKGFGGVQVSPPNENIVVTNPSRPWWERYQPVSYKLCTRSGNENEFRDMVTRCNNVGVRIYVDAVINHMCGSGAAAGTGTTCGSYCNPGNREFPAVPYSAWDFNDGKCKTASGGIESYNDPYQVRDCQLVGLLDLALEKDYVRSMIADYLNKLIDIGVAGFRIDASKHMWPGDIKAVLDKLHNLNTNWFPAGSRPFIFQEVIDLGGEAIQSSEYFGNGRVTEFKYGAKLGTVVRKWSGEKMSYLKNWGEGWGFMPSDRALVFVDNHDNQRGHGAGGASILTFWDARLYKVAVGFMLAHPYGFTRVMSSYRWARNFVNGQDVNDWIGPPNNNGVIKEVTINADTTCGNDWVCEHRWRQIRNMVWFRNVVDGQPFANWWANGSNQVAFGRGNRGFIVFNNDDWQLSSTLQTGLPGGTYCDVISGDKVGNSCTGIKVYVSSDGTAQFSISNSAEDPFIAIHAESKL", "experiment": "Inhibition of porcine pancreatic alpha-amylase using soluble starch as substrate after 30 mins by Bernfeld method"}, "Pancreatic alpha-amylase [4]": {"target": "T2, Pancreatic alpha-amylase", "experiment": "Inhibition of porcine pancreatic alpha-amylase using DP17 amylose as substrate preincubated for 5 mins followed by substrate addition by copper-bicinchoninate method"}, "[5]": {"target": "Alpha-amylase type A isozyme (Hordeum vulgare, UniProt P00693)", "sequence (P00693 whole entry)": "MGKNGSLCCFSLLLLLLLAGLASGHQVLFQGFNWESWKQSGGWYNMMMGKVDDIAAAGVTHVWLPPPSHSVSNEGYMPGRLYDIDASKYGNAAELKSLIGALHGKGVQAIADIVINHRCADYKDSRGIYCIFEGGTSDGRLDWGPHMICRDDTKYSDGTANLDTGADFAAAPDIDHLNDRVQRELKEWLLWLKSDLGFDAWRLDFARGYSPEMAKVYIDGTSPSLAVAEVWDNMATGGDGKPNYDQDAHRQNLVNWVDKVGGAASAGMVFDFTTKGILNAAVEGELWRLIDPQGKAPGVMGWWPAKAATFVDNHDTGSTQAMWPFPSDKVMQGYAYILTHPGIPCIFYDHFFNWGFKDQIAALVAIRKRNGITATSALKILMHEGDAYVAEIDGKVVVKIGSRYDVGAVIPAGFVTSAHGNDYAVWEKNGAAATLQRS", "experiment": "Inhibition of recombinant barley alpha-amylase isozyme-1 using DP17 amylose as substrate preincubated for 5 mins followed by substrate addition by copper-bicinchoninate method"}, "Pancreatic alpha-amylase [6]": {"target": "T1, Pancreatic alpha-amylase", "experiment": "Inhibition of human pancreatic alpha-amylase"}, "Alpha-amylase 1A [7]": {"target": "T3, Alpha-amylase 1A (Homo sapiens, UniProt P0DUB6)", "T3 sequence (P0DUB6 whole entry)": "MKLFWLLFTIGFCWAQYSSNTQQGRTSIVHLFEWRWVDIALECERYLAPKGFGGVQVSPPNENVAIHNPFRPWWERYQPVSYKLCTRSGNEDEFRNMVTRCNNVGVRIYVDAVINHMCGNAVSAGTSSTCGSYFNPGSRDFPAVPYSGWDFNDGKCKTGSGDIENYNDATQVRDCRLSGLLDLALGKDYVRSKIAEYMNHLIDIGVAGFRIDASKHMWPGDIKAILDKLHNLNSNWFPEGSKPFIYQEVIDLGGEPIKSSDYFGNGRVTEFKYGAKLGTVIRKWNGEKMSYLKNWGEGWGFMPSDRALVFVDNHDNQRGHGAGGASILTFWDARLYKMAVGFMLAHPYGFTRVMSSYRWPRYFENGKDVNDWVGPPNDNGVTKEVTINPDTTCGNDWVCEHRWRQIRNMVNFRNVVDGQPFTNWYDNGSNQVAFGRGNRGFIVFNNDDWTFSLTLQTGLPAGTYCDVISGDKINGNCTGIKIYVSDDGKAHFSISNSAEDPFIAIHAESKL", "experiment": "Inhibition of human salivary alpha-amylase using GalG2CNP as substrate assessed as CNP liberation by spectrophotometric analysis", "procedure,_shortened": "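Chromogenic kinetic assay with 2 nM HSA and 0.75-4 mM GalG2CNP in 50 mM MES pH 6.0 with 5 mM Ca(OAc)2, 51.5 mM NaCl, 152 mM NaN3, 37°C. Substrate and inhibitor (DMSO dilutions) were premixed and the reaction started by adding enzyme. CNP release was followed continuously at 400 nm. IC50 was taken from a four-parameter logistic fit of fractional activity versus inhibitor level, three repeats.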"}, "Alpha-amylase 1A [8]": {"target": "T3, Alpha-amylase 1A", "experiment": "Non-competitive inhibition of human salivary alpha-amylase using GalG2CNP as substrate assessed as CNP liberation by Lineweaver-Burk plot analysis", "procedure,_shortened": "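Same HSA/GalG2CNP system: 2 nM enzyme, 0.75-4 mM substrate, 50 mM MES pH 6.0 with Ca(OAc)2, NaCl, NaN3, 37°C, CNP followed continuously at 400 nm, inhibitor added from DMSO. Inhibition type was assigned from Lineweaver-Burk plots.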"}, "Pancreatic alpha-amylase [9]": {"target": "T1, Pancreatic alpha-amylase", "experiment": "Inhibition of human pancreatic alpha-amylase expressed in Pichia pastoris using amylase as substrate preincubated with substrate for 10 mins followed by protein addition measured every 5 mins"}, "[10]": {"experiment": "Inhibition of Escherichia coli MurC ligase after 15 mins by Malachite green assay"}, "Alpha-amylase 1A [11]": {"target": "T3, Alpha-amylase 1A", "experiment": "Inhibition of human salivary alpha-amylase using GalG2CNP as substrate by UV-Vis spectrophotometric analysis", "settings": "read-out: IC50"}, "Pancreatic alpha-amylase [12]": {"target": "T1, Pancreatic alpha-amylase", "experiment": "Competitive inhibition of human pancreatic alpha-amylase by double reciprocal plot analysis"}, "[13]": {"target": "T4, Alpha-amylase 1A (Homo sapiens) (UniProt P0DUB6)", "T4 sequence (whole entry)": "T3 sequence (P0DUB6 whole entry)", "experiment": "Potency index, ratio of BAS 04880564 IC50 to compound IC50 for human salivary alpha-amylase"}, "Escherichia coli": {"tested_on": "Escherichia coli", "experiment": "Inhibition of Escherichia coli MurC ligase assessed as residual activity at 100 uM after 15 mins by Malachite green assay"}, "[14]": {"target": "T4, Alpha-amylase 1A (Homo sapiens)", "experiment": "Mixed type inhibition of human salivary alpha-amylase using GalG2CNP as substrate by Lineweaver-Burk plot analysis", "procedure,_shortened": "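Inhibition mode assigned from Lineweaver-Burk plots. Human salivary α-amylase (2 nM) started reactions containing GalG2CNP (0.75–4 mM) and inhibitor in DMSO, in 50 mM MES pH 6.0 with 5 mM Ca(OAc)2, 51.5 mM NaCl, 152 mM NaN3 at 37°C. Rates from continuous 400 nm absorbance of released CNP.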"}, "[15]": {"target": "T5, Pancreatic alpha-amylase (Homo sapiens) (UniProt P04746)", "T5 sequence (whole entry)": "T1 sequence (P04746 whole entry)", "experiment": "Inhibition of human pancreatic alpha-amylase using CNPG3 as substrate by spectrophotometric analysis in presence of 40 mM G3F as donor compound and 25 mM 5FIdoF as acceptor compound relative to control"}},
  "note": "Active and inactive are the calls of the source. No cut-off for these calls is given here.",
  "data": [
    {"compound": "OC[C@H]1N/C(=N/O)[C@H](O)[C@@H](O)[C@@H]1O[C@H]1O[C@H](CO)[C@@H](O[C@H]2O[C@H](CO)[C@@H](O)[C@H](O)[C@H]2O)[C@H](O)[C@H]1O", "values": [
      {"measurement": "Ki", "setting": "Pancreatic alpha-amylase [1]", "result": 1800, "unit": "µM"}
    ]},
    {"compound": "CC(=O)OCC(OC(C)=O)C1OC(O)=C(O)C1=O", "note": "(stereo not drawn)", "values": [
      {"measurement": "inhibition", "setting": "[2]", "result": 99, "unit": "%"}
    ]},
    {"compound": "O=C(/C=C/c1ccccc1)c1ccccc1", "note": "[CHALCONE]", "values": [
      {"measurement": "Ki", "setting": "Pancreatic alpha-amylase [3]", "result": 48, "unit": "µM"}
    ]},
    {"compound": "O=S(=O)(O)O[C@@H](CO)[C@@H](O)CN1C[C@@H](O)[C@H](O)[C@H]1CO", "values": [
      {"measurement": "Ki", "setting": "Pancreatic alpha-amylase [4]", "result": "< 10000", "unit": "µM"},
      {"measurement": "Ki", "setting": "[5]", "result": "< 10000", "unit": "µM"}
    ]},
    {"compound": "CC1OC(OC2C(CO)OC(OCC3OC(O)C(O)C(O)C3O)C(O)C2O)C(O)C(O)C1NC1C=C(CO)C(OC2OC(CO)C(OC3OC(CO)C(O)C(O)C3O)C(O)C2O)C(O)C1O", "note": "(stereo not drawn)", "values": [
      {"measurement": "Ki", "setting": "Pancreatic alpha-amylase [6]", "result": 0.012, "unit": "µM"}
    ]},
    {"compound": "O=C(OC[C@H]1O[C@@H](OC(=O)c2cc(O)c(O)c(O)c2)[C@H](OC(=O)c2cc(O)c(O)c(O)c2)[C@@H](OC(=O)c2cc(O)c(O)c(O)c2)[C@@H]1OC(=O)c1cc(O)c(O)c(O)c1)c1cc(O)c(O)c(O)c1", "note": "[PENTAGALLOYL GLUCOSE]", "values": [
      {"measurement": "IC50", "setting": "Alpha-amylase 1A [7]", "result": 2.35, "unit": "µM"},
      {"measurement": "Ki", "setting": "Alpha-amylase 1A [8]", "result": 2.6, "unit": "µM"}
    ]},
    {"compound": "C[C@H]1O[C@H](O[C@H]2[C@H](O)[C@@H](O)[C@@H](O)O[C@@H]2CO)[C@H](O)[C@@H](O)[C@@H]1NC1=C[C@H](CO)[C@@H](O[C@H]2O[C@H](CO)[C@@H](O[C@H]3O[C@H](CO)[C@@H](O)[C@H](O)[C@H]3O)[C@H](O)[C@H]2O)[C@H](O)[C@H]1O", "values": [
      {"measurement": "IC50", "setting": "Pancreatic alpha-amylase [9]", "result": 2.59, "unit": "µM"}
    ]},
    {"compound": "O=C(O)c1cc(Nc2nc(-c3ccc(O)cc3O)cs2)ccc1O", "values": [
      {"measurement": "IC50", "setting": "[10]", "result": 347, "unit": "µM"},
      {"measurement": "IC50", "setting": "Alpha-amylase 1A [11]", "result": 423, "unit": "µM"}
    ]},
    {"compound": "C[C@@H]1O[C@@H](O[C@@H]2CO[C@@H](Oc3c(O)cc(C4=C(O[C@@H]5O[C@@H](C)[C@H](O)[C@@H](O)[C@H]5O[C@@H]5O[C@H](COC(=O)/C=C/c6ccc(O)c(O)c6)[C@@H](O)[C@H](O)[C@H]5O[C@@H]5O[C@H](CO)[C@@H](O)[C@H](O)[C@H]5O)C(=O)c5c(O)cc(O)cc5C4)cc3O)[C@H](O)[C@H]2O)[C@H](O)[C@H](O)[C@H]1O", "values": [
      {"measurement": "Ki", "setting": "Pancreatic alpha-amylase [12]", "result": 0.008, "unit": "µM"}
    ]},
    {"compound": "CC(=O)c1cccc(Nc2nc(-c3ccc(O)cc3O)cs2)c1", "values": [
      {"measurement": "Ratio IC50", "setting": "[13]", "result": 1.38},
      {"measurement": "Activity", "setting": "Escherichia coli", "result": 83, "unit": "%"},
      {"measurement": "inhibition", "setting": "[14]", "result": "Active"},
      {"measurement": "IC50", "setting": "Alpha-amylase 1A [11]", "result": 100, "unit": "µM"}
    ]},
    {"compound": "OCC1OC(OC2C(O)C(O)C(F)OC2(F)CO)C(O)C(O)C1O", "note": "(stereo not drawn)", "values": [
      {"measurement": "inhibition", "setting": "[15]", "result": 90, "unit": "%"}
    ]},
    {"compound": "COc1cc(/C=C/C(=O)OC[C@H]2O[C@@H](O[C@H]3[C@H](OC4=C(c5cc(O)c(O[C@@H]6OC[C@@H](O[C@@H]7O[C@@H](C)[C@H](O)[C@@H](O)[C@H]7O)[C@H](O)[C@H]6O)c(O)c5)Cc5cc(O)cc(O)c5C4=O)O[C@@H](C)[C@H](O)[C@H]3O)[C@H](O[C@@H]3O[C@H](CO)[C@@H](O)[C@H](O)[C@H]3O)[C@@H](O)[C@@H]2O)ccc1O", "values": [
      {"measurement": "Ki", "setting": "Pancreatic alpha-amylase [12]", "result": 6.1, "unit": "µM"}
    ]}
  ]
}
